# Measured values gathered from unrelated publications.
# Lines come from different studies, so protocols differ.
# Sample: plasma
SMILES,test system,conditions,Cmax
CC[C@H](C)[C@@H]1NC(=O)[C@@](C)(NC(=O)[C@H](CCCNC(=N)N)NC(=O)[C@H](CC(C)C)NC(=O)[C@@H](NC(=O)[C@H](CCC(N)=O)NC(=O)[C@H](CC(C)C)NC(C)=O)[C@@H](C)O)CCCC=CCCC[C@@](C)(C(=O)N[C@@H](CC(C)C)C(=O)N[C@@H](Cc2ccc3ccccc3c2)C(N)=O)NC(=O)[C@H](CCCNC(=N)N)NC(=O)[C@H](CCC(N)=O)NC1=O,male BALB/c mouse,"intravenous, 15 mg/kg",102 µM
COc1ccc([C@@]23Oc4cc(OC)cc(OC)c4[C@]2(O)[C@H](O)[C@H](C(=O)N(C)C)[C@H]3c2ccccc2)cc1,mouse,"intravenous, 5 mg/kg",~11 µM
C=CC(=O)N1CC2CC(n3nc(-c4ccc(C(=O)Nc5ccccn5)cc4)c4c(N)ncnc43)CC2C1 (centres unmarked),SCID mouse,"oral, 0.2 mg/kg",10.5 ng/mL
CN1CCC[C@H](CN2c3ccccc3Sc3ccccc32)C1.O=C(O)CCC(=O)O,mouse,"oral, 64 mg/kg, single dose",1540 ng/mL
CC(C)(C)c1ccc(O)c(CN(Cc2cc(C(C)(C)C)ccc2O)C2CCC(NC(N)=O)CC2)c1 (centres unmarked),male C57BL/6 mouse,"oral, 10 mg/kg, single dose",1020 ng/mL
COc1ccc(C(O)COc2ccc(-c3csc(-c4ccc(OCC(O)c5ccc(OC)c(OC)c5)cc4)n3)cc2)cc1OC (centres unmarked),C57BL/6 mouse,"oral, 30 mg/kg",5980 ng/mL
CS(=O)(=O)CCNCc1ccc(-c2ccc3ncnc(Nc4ccc(OCc5cccc(F)c5)c(Cl)c4)c3c2)o1,nude mouse,"oral, 50 mg/kg, single dose",6470 ng/mL
Cc1nc(-c2cnc(NC(C)C)n(C)c2=O)ccc1Oc1ccnc(-c2cnn(C)c2)c1,female mouse,"oral, 7.5 mg/kg, single dose",4450 ng/mL
